Source: ChEMBL document CHEMBL2046289, “Novel 2-(2-(benzylthio)-1H-benzo[d]imidazol-1-yl)acetic acids: discovery and hit-to-lead evolution of a selective CRTh2 receptor antagonist chemotype” (Bioorg Med Chem Lett, 2012)

Experiments:
[1] = target: T1, Prostaglandin D2 receptor 2 (Homo sapiens, UniProt Q9Y5Y4); assay: Antagonist activity at human CRTh2 receptor expressed in HEK293 cells assessed as inhibition of PGD2-induced calcium flux by FLIPR assay; type: functional, cell-based
T1 sequence (Q9Y5Y4 whole entry): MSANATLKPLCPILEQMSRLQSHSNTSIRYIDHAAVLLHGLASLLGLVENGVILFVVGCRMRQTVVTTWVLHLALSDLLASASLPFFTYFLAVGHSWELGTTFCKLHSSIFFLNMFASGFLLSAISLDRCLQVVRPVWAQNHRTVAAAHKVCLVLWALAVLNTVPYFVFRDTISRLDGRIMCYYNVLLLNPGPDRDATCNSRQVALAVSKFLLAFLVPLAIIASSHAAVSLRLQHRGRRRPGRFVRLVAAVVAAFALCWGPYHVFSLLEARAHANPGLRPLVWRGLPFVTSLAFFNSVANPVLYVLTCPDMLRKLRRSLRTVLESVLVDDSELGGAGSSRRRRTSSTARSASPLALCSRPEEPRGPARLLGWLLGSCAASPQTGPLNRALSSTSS

[2] = target: T1, Prostaglandin D2 receptor 2; assay: Displacement of [3H]-PGD2 from human CRTh2 receptor expressed in HEK293 cells; type: cell-based
[3] = Volume of distribution at steady state in Wistar rat at 1 mg/kg, iv and 10 mg/kg, po; type: ADME, organism-based; conditions: in vivo, read-out: Vdss
How it was run: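 Male Wistar rats, 3 animals per experiment; intravenous dose 1 mg/kg and oral dose 10 mg/kg, each given as a solution.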

Structure (SMILES): O=C(O)Cn1c(SCCOc2ccc(Cl)cc2)nc2ccccc21
- IC50 [1]: 6600 nM
- IC50 [2]: 1500 nM

Structure (SMILES): O=C(O)Cn1c(SCc2ccccc2)nc2ccccc21
- IC50 [2]: 388 nM

Structure (SMILES): O=C(O)Cn1c(SCCOc2ccccc2)nc2ccccc21
- IC50 [2]: 590 nM

Structure (SMILES): COC(=O)c1cccc(CSc2nc3ccccc3n2CC(=O)O)c1
- IC50 [2]: 450 nM

Structure (SMILES): O=C(O)Cn1c(SCCOc2ccc3ccccc3c2)nc2ccccc21
- IC50 [2]: 2500 nM

Structure (SMILES): O=C(O)Cn1c(SCCOc2cccc3ccccc23)nc2ccccc21
- IC50 [2]: 2000 nM

Structure (SMILES): O=C(O)Cn1c(SCCCOc2ccccc2)nc2ccccc21
- IC50 [2]: 786 nM

Structure (SMILES): O=C(O)Cn1c(SCCCCOc2ccccc2)nc2ccccc21
- IC50 [2]: 1400 nM

Structure (SMILES): O=C(O)Cn1c(SCCCc2ccccc2)nc2ccccc21
- IC50 [2]: 475 nM

Structure (SMILES): O=C(O)Cn1c(SCCCNc2ccccc2)nc2ccccc21
- IC50 [2]: 2690 nM

Structure (SMILES): O=C(O)Cn1c(SCCNc2ccccc2)nc2ccccc21
- IC50 [2]: 7690 nM

Structure (SMILES): CCCCCCSc1nc2ccccc2n1CC(=O)O
- IC50 [2]: 1360 nM

Structure (SMILES): CCCCCSc1nc2ccccc2n1CC(=O)O
- IC50 [2]: 1240 nM

Structure (SMILES): CCCCSc1nc2ccccc2n1CC(=O)O
- IC50 [2]: 2370 nM

Structure (SMILES): CCOC(=O)CCSc1nc2ccccc2n1CC(=O)O
- IC50 [2]: 11400 nM

Structure (SMILES): CCOC(=O)CCCSc1nc2ccccc2n1CC(=O)O
- IC50 [2]: 4410 nM

Structure (SMILES): CCOC(=O)CCCCSc1nc2ccccc2n1CC(=O)O
- IC50 [2]: 2360 nM

Structure (SMILES): CCOC(=O)CCCCCSc1nc2ccccc2n1CC(=O)O
- IC50 [2]: 1010 nM

Structure (SMILES): CCNC(=O)CCCCSc1nc2ccccc2n1CC(=O)O
- IC50 [2]: > 10000 nM

Structure (SMILES): O=C(O)Cn1c(SCc2ccc(Cl)cc2)nc2ccccc21
- IC50 [2]: 160 nM

Structure (SMILES): O=C(O)Cn1c(SCc2cccc(Cl)c2)nc2ccccc21
- IC50 [2]: 186 nM

Structure (SMILES): O=C(O)Cn1c(SCc2ccccc2Cl)nc2ccccc21
- IC50 [2]: 370 nM

Structure (SMILES): COc1ccc(CSc2nc3ccccc3n2CC(=O)O)cc1
- IC50 [2]: 210 nM

Structure (SMILES): COc1cccc(CSc2nc3ccccc3n2CC(=O)O)c1
- IC50 [2]: 72 nM

Structure (SMILES): COc1ccccc1CSc1nc2ccccc2n1CC(=O)O
- IC50 [2]: 1100 nM

Structure (SMILES): Cc1ccc(CSc2nc3ccccc3n2CC(=O)O)cc1
- IC50 [2]: 220 nM

Structure (SMILES): Cc1cccc(CSc2nc3ccccc3n2CC(=O)O)c1
- IC50 [2]: 105 nM

Structure (SMILES): Cc1ccccc1CSc1nc2ccccc2n1CC(=O)O
- IC50 [2]: 810 nM

Structure (SMILES): O=C(O)Cn1c(SCc2ccc(Br)cc2)nc2ccccc21
- IC50 [2]: 220 nM

Structure (SMILES): O=C(O)Cn1c(SCc2cccc(Br)c2)nc2ccccc21
- IC50 [2]: 370 nM

Structure (SMILES): O=C(O)Cn1c(SCc2ccccc2Br)nc2ccccc21
- IC50 [2]: 580 nM

Structure (SMILES): COC(=O)c1ccc(CSc2nc3ccccc3n2CC(=O)O)cc1
- IC50 [2]: 10600 nM

Structure (SMILES): COC(=O)c1ccccc1CSc1nc2ccccc2n1CC(=O)O
- IC50 [2]: 520 nM

Structure (SMILES): O=C(O)Cn1c(SCc2ccc(Cl)c(Cl)c2)nc2ccccc21
- IC50 [2]: 380 nM

Structure (SMILES): O=C(O)Cn1c(SCc2cc(Cl)ccc2Cl)nc2ccccc21
- IC50 [2]: 470 nM

Structure (SMILES): COc1ccc(C)cc1CSc1nc2ccccc2n1CC(=O)O
- IC50 [2]: 1200 nM

Structure (SMILES): COc1ccc(Cl)cc1CSc1nc2ccccc2n1CC(=O)O
- IC50 [2]: 740 nM

Structure (SMILES): COc1ccc(OC)c(CSc2nc3ccccc3n2CC(=O)O)c1
- IC50 [2]: 1600 nM

Structure (SMILES): COC(=O)c1ccc(OC)c(CSc2nc3ccccc3n2CC(=O)O)c1
- IC50 [2]: 29 nM

Structure (SMILES): COC(=O)c1cccc(CSc2nc3ccccc3n2CC(=O)O)c1Br
- IC50 [2]: 2900 nM

Structure (SMILES): COC(=O)c1cc(CSc2nc3ccccc3n2CC(=O)O)ccc1Br
- IC50 [2]: 980 nM

Structure (SMILES): COC(=O)c1cc(Br)cc(CSc2nc3ccccc3n2CC(=O)O)c1
- IC50 [2]: 330 nM

Structure (SMILES): COC(=O)c1ccc(Br)c(CSc2nc3ccccc3n2CC(=O)O)c1
- IC50 [2]: 45 nM

Structure (SMILES): COc1ccc(C(=O)OC(C)C)cc1CSc1nc2ccccc2n1CC(=O)O
- IC50 [2]: 150 nM

Structure (SMILES): CC(=O)c1cccc(CSc2nc3ccccc3n2CC(=O)O)c1
- IC50 [2]: 230 nM

Structure (SMILES): COc1ccc(C(C)=O)cc1CSc1nc2c(F)cccc2n1CC(=O)O
- IC50 [1]: 10 nM
- IC50 [2]: 5 nM

Structure (SMILES): COc1ccc(C(C)=O)cc1CSc1nc2ccc(F)cc2n1CC(=O)O
- IC50 [1]: 89 nM
- IC50 [2]: 45 nM

Structure (SMILES): COc1ccc(C(C)=O)cc1CSc1nc2cc([N+](=O)[O-])ccc2n1CC(=O)O
- IC50 [1]: 3 nM
- IC50 [2]: 2 nM

Structure (SMILES): COc1ccc(C(C)=O)cc1CSc1nc2cc(C(F)(F)F)ccc2n1CC(=O)O
- IC50 [1]: 5 nM
- IC50 [2]: 3 nM

Structure (SMILES): COc1ccc(C(C)=O)cc1CSc1nc2cc(S(C)(=O)=O)ccc2n1CC(=O)O
- IC50 [1]: 50 nM
- IC50 [2]: 41 nM

Structure (SMILES): COc1ccc(C(C)=O)cc1CSc1nc2cc(C(C)=O)ccc2n1CC(=O)O
- IC50 [1]: 63 nM
- IC50 [2]: 33 nM

Structure (SMILES): COc1ccc(C(C)=O)cc1CSc1nc2cc(C=O)ccc2n1CC(=O)O
- IC50 [1]: 9 nM
- IC50 [2]: 4 nM

Structure (SMILES): CCOc1ccc(C(C)=O)cc1CSc1nc2cc(F)ccc2n1CC(=O)O
- IC50 [1]: 5 nM
- IC50 [2]: 4 nM

Structure (SMILES): CCCOc1ccc(C(C)=O)cc1CSc1nc2cc(F)ccc2n1CC(=O)O
- IC50 [1]: 9 nM
- IC50 [2]: 5 nM

Structure (SMILES): CCCCOc1ccc(C(C)=O)cc1CSc1nc2cc(F)ccc2n1CC(=O)O
- IC50 [1]: 12 nM
- IC50 [2]: 9 nM

Structure (SMILES): COc1ccc(C(=O)c2ccccc2)cc1CSc1nc2cc(F)ccc2n1CC(=O)O
- IC50 [1]: 4 nM
- IC50 [2]: 1.7 nM

Structure (SMILES): CCNC(=O)c1ccc(OC)c(CSc2nc3cc(F)ccc3n2CC(=O)O)c1
- IC50 [1]: 15 nM
- IC50 [2]: 16 nM

Structure (SMILES): COc1ccc(C(=O)NCc2ccccc2)cc1CSc1nc2cc(F)ccc2n1CC(=O)O
- IC50 [1]: 94 nM
- IC50 [2]: 59 nM

Structure (SMILES): CCN(CC)C(=O)c1ccc(OC)c(CSc2nc3cc(F)ccc3n2CC(=O)O)c1
- IC50 [1]: 130 nM
- IC50 [2]: 72 nM

Structure (SMILES): CCN(Cc1ccccc1)C(=O)c1ccc(OC)c(CSc2nc3cc(F)ccc3n2CC(=O)O)c1
- IC50 [1]: 725 nM
- IC50 [2]: 495 nM

Structure (SMILES): COc1ccc(C(=O)N2CCOCC2)cc1CSc1nc2cc(F)ccc2n1CC(=O)O
- IC50 [1]: 91 nM
- IC50 [2]: 107 nM

Structure (SMILES): O=C(O)Cn1c(SCCc2ccccc2)nc2ccccc21
- IC50 [2]: 881 nM

Structure (SMILES): COc1ccc(C(C)O)cc1CSc1nc2ccccc2n1CC(=O)O (racemic)
- IC50 [2]: 2200 nM

Structure (SMILES): CC(=O)Oc1ccccc1C(=O)O [ASPIRIN]
- Vd [3]: 1 L/kg

Structure (SMILES): CC(=O)CC(c1ccccc1)c1c(O)c2ccccc2oc1=O (configuration not stated) [WARFARIN]
- Vd [3]: 1 L/kg
